Measured values taken from ChEMBL document CHEMBL2375276, “Antibacterial oxazolidinone analogues having a N-hydroxyacetyl-substituted seven-membered [1,2,5]triazepane or [1,2,5]oxadiazepane C-ring unit” (Eur J Med Chem, 2013).
Values after ≈ are worked out from the molar mass of the structure shown.

What was measured:
Cytochrome P450 2D6 = Cytochrome P450 2D6 (Homo sapiens, UniProt P10635); assay: Inhibition of human CYP2D6 assessed as dextromethorphan O-demethylation after 20 mins by LC/MS/MS analysis; assay type: ADME
Cytochrome P450 2D6, sequence (P10635 whole entry): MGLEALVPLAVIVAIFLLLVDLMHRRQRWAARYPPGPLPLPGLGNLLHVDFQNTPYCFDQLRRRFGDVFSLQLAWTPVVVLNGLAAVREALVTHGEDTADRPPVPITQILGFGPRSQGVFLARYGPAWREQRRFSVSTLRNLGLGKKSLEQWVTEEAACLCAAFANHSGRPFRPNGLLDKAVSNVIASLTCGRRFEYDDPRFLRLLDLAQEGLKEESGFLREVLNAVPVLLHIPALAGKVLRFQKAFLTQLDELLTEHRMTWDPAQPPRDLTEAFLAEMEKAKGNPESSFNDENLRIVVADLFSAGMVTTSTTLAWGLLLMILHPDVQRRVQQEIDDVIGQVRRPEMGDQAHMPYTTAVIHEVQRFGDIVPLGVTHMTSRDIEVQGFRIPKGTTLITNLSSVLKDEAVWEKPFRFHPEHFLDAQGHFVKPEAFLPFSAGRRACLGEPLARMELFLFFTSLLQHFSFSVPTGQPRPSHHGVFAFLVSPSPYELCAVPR
In short: (§1)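 Human liver microsomes (0.2 mg protein/mL) with 1 mM NADPH in 50 mM HEPES pH 7.4, 10 mM MgCl2, 0.1 mM EDTA. After centrifugation, supernatant metabolite measured by LC/MS/MS. Standard curve from authentic metabolite cocktail added to unincubated reaction mix.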

Enterococcus faecium = assay: Antibacterial activity against Enterococcus faecium SR7940 clinical isolate assessed as growth inhibition by CLSI broth microdilution method; assay type: functional
In short: (§2)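 MIC by CLSI broth microdilution in cation-adjusted Mueller-Hinton broth; S. pneumoniae medium supplemented with 5% lysed horse blood.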

Streptococcus pneumoniae = assay: Antibacterial activity against Streptococcus pneumoniae SR26207 clinical isolate assessed as growth inhibition by CLSI broth microdilution method; assay type: functional; in short: as §2
Staphylococcus aureus [1] = assay: Antibacterial activity against methicillin-resistant Staphylococcus aureus SR3637 infected in JCL/ICR mouse systemic infection model assessed as mortality administered as iv measured over 7 days; assay type: functional; conditions: 168 h
In short: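 Five-week-old male JCL/ICR mice (20–25 g), five per group. Infected intraperitoneally with 0.5 or 1.0 mL bacterial suspension (about 100× LD50). Intravenous dosing 1 h post-infection. Mortality followed 7 days; ED50 with 95% confidence limits by logit method.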

Staphylococcus aureus [2] = assay: Antibacterial activity against Staphylococcus aureus SR20549 clinical isolate assessed as growth inhibition by CLSI broth microdilution method; assay type: functional; in short: as §2
MAO-A = target: T1, MAO-A (Rattus norvegicus, UniProt P21396); assay: Inhibition of MAO-A in rat forebrain using [14C]5-HT as substrate at 30 uM incubated for 20 mins prior to substrate addition measured after 5 mins by liquid scintillation counting analysis relative to control; assay type: tissue-based; conditions: probe [14C]5-HT
T1 sequence (P21396 whole entry): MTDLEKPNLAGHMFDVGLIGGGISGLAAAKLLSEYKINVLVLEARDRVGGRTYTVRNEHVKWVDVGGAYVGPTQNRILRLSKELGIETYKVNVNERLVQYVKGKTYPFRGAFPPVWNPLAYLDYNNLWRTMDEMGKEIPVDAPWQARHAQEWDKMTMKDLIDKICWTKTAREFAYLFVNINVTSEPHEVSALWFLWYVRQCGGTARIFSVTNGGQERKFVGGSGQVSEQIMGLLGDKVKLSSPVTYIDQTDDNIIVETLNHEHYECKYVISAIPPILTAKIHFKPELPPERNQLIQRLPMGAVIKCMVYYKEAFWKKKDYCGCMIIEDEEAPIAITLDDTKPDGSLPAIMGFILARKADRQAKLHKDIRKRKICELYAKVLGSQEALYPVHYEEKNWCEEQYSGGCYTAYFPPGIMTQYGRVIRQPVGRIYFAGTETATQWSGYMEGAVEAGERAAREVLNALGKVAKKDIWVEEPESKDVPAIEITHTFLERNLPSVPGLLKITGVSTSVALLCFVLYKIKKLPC

Cytochrome P450 2C9 = Cytochrome P450 2C9 (Homo sapiens, UniProt P11712); assay: Inhibition of human CYP2C9 assessed as tolbutamide hydroxylation after 20 mins by LC/MS/MS analysis; assay type: ADME; in short: as §1
Cytochrome P450 2C9, sequence (P11712 whole entry): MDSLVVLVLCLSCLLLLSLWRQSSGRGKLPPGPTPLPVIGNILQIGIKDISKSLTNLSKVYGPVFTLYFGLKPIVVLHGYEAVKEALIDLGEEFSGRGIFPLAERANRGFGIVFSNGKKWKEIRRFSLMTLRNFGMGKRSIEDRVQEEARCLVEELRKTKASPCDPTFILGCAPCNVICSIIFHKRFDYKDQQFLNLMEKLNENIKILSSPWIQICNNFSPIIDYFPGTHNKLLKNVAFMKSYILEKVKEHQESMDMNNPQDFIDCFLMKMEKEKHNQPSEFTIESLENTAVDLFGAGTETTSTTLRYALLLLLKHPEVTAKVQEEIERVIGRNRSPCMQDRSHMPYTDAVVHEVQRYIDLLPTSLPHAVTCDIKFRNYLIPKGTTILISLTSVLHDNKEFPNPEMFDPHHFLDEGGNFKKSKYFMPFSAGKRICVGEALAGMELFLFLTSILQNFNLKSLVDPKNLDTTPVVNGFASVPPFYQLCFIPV

Moraxella catarrhalis = assay: Antibacterial activity against Moraxella catarrhalis SR26840 clinical isolate assessed as growth inhibition by CLSI broth microdilution method; assay type: functional; in short: as §2
Staphylococcus aureus [3] = assay: Antibacterial activity against linezolid-resistant Staphylococcus aureus NRS271 assessed as growth inhibition by CLSI broth microdilution method; assay type: functional
In short: (§3)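 MIC by CLSI broth microdilution in cation-adjusted Mueller-Hinton broth. Lowest concentration inhibiting growth taken as MIC.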

MAO-B = target: T2, MAO-B (Rattus norvegicus, UniProt P19643); assay: Inhibition of MAO-B in rat forebrain using [14C]PEA as substrate at 30 uM incubated for 20 mins prior to substrate addition measured after 10 mins by liquid scintillation counting analysis relative to control; assay type: tissue-based; conditions: probe [14C]PEA
T2 sequence (P19643 whole entry): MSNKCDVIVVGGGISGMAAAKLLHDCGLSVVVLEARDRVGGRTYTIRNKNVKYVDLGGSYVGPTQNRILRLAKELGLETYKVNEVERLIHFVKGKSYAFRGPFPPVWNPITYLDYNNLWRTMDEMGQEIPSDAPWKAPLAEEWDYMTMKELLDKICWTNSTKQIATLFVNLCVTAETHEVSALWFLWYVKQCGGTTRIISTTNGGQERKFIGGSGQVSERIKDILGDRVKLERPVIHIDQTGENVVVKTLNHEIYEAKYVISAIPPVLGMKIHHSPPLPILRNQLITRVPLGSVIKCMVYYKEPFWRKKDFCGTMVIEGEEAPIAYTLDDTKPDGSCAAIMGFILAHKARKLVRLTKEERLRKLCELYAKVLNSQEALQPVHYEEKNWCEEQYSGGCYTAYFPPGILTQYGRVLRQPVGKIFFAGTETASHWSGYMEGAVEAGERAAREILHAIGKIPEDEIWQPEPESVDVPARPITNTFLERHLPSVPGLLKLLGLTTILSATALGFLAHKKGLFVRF

Staphylococcus aureus [4] = assay: Antibacterial activity against Staphylococcus aureus Smith assessed as growth inhibition by CLSI broth microdilution method; assay type: functional; in short: as §2
Enterococcus faecalis = assay: Antibacterial activity against Enterococcus faecalis SR1004 clinical isolate assessed as growth inhibition by CLSI broth microdilution method; assay type: functional; in short: as §2
Cytochrome P450 3A4 = Cytochrome P450 3A4 (Homo sapiens, UniProt P08684); assay: Inhibition of human CYP3A4 assessed as terfenadine hydroxylation after 20 mins by LC/MS/MS analysis; assay type: ADME; in short: as §1
Cytochrome P450 3A4, sequence (P08684 whole entry): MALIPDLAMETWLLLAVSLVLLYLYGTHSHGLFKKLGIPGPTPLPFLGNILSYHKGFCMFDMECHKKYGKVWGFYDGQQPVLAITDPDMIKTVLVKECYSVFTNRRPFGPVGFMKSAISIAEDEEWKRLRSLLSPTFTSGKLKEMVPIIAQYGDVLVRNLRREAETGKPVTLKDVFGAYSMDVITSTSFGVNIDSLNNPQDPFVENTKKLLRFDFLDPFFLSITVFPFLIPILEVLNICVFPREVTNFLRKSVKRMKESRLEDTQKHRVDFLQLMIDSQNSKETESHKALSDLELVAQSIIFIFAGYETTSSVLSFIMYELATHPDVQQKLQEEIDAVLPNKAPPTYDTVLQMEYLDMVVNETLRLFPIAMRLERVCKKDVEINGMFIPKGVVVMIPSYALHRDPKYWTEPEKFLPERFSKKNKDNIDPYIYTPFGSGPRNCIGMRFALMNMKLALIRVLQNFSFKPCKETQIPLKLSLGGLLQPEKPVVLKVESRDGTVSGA

Haemophilus influenzae = assay: Antibacterial activity against Haemophilus influenzae SR27914 clinical isolate assessed as growth inhibition by CLSI broth microdilution method; assay type: functional
In short: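 MIC by CLSI broth microdilution using Haemophilus test medium.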

Cytochrome P450 1A2 = target: T3, Cytochrome P450 1A2 (Homo sapiens, UniProt P05177); assay: Inhibition of human CYP1A2 assessed as ethoxyresorufin O-deethylation after 20 mins by fluorescence plate reader analysis; assay type: ADME
T3 sequence (P05177 whole entry): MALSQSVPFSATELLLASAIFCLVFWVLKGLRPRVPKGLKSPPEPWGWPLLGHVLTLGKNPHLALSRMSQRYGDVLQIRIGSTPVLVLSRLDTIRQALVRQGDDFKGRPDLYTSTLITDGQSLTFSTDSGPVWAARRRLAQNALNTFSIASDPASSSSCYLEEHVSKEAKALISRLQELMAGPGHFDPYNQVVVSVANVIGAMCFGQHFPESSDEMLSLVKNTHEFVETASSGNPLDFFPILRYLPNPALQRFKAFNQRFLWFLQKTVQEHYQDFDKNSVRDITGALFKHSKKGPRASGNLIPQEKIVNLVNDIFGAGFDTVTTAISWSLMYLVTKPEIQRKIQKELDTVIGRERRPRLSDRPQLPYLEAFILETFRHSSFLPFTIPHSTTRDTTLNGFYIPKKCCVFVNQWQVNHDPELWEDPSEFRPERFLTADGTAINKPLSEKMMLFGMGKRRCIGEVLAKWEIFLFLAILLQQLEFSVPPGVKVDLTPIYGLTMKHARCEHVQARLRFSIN
In short: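 Human liver microsomes (0.2 mg protein/mL) with 1 mM NADPH in 50 mM HEPES pH 7.4, 10 mM MgCl2, 0.1 mM EDTA. After centrifugation, supernatant read on a fluorescence plate reader. Standard curve from authentic metabolite added to unincubated reaction mix.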

Staphylococcus aureus [5] = assay: Antibacterial activity against methicillin-resistant Staphylococcus aureus SR3637 assessed as growth inhibition by CLSI broth microdilution method; assay type: functional; in short: as §3
Staphylococcus aureus [6] = assay: Antibacterial activity against methicillin-resistant Staphylococcus aureus SR3637 infected in JCL/ICR mouse systemic infection model assessed as mortality administered as po measured over 7 days; assay type: functional; conditions: 168 h
In short: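 Five-week-old male JCL/ICR mice (20–25 g), five per group. Infected intraperitoneally with 0.5 or 1.0 mL bacterial suspension (about 100× LD50). Oral dosing 1 h post-infection. Mortality followed 7 days; ED50 with 95% confidence limits by logit method.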

| Compound | IC50 (Cytochrome P450 2D6) [µM] | MIC (Enterococcus faecium) [µg/mL] | MIC (Streptococcus pneumoniae) [µg/mL] | ED50 (Staphylococcus aureus [1]) [mg/kg] | MIC (Staphylococcus aureus [2]) [µg/mL] | inhibition at 5 min, 30 µM (MAO-A) [%] | IC50 (Cytochrome P450 2C9) [µM] | MIC (Moraxella catarrhalis) [µg/mL] | MIC (Staphylococcus aureus [3]) [µg/mL] | inhibition at 10 min, 30 µM (MAO-B) [%] | MIC (Staphylococcus aureus [4]) [µg/mL] | MIC (Enterococcus faecalis) [µg/mL] | IC50 (Cytochrome P450 3A4) [µM] | MIC (Haemophilus influenzae) [µg/mL] | IC50 (Cytochrome P450 1A2) [µM] | MIC (Staphylococcus aureus [5]) [µg/mL] | ED50 (Staphylococcus aureus [6]) [mg/kg] |
| --- | --- | --- | --- | --- | --- | --- | --- | --- | --- | --- | --- | --- | --- | --- | --- | --- | --- |
| CC(=O)NC[C@H]1CN(c2ccc(N3CCN(C(=O)CO)CC3)c(F)c2)C(=O)O1 [EPEREZOLID] | > 20 | 2 (≈ 5.07 µM) | 0.125 (≈ 0.317 µM) | 1.85 | 1 (≈ 2.54 µM) | 53.6 | > 20 | 8 (≈ 20.3 µM) | 32 (≈ 81.1 µM) | 20.2 | 1 (≈ 2.54 µM) | 1 (≈ 2.54 µM) | > 20 | 4 (≈ 10.1 µM) | > 20 | 1 (≈ 2.54 µM) | 4.76 |
| CC(=O)NC[C@H]1CN(c2ccc(N3CCOCC3)c(F)c2)C(=O)O1 [LINEZOLID] | > 20 | 2 (≈ 5.93 µM) | – | 1.73 | – | 61.3 | > 20 | 8 (≈ 23.7 µM) | 32 (≈ 94.9 µM) | 70.4 | – | – | > 20 | 16 (≈ 47.4 µM) | > 20 | – | 2.02 |
